Assay results from ChEMBL document CHEMBL4270573, “Novel nicotinoyl pyrazoline derivates bearing N-methyl indole moiety as antitumor agents: Design, synthesis and evaluation” (Eur J Med Chem, 2018).
Active and inactive are the calls of the source. No cut-off for these calls is given here.

Assays:
[1] = tested on: HeLa; assay: Induction of apoptosis in human HeLa cells assessed as necrotic cells at 0.10 uM after 24 hrs by Annexin V-FITC/propidium iodide staining based flow cytometric analysis (reference value: 0.242%); format: functional
Outline: (§1)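 HepG2 and HeLa cells were exposed to 0, 0.02, 0.040, 0.060, 0.080 and 0.10 µM for 6, 12 and 24 h. Cells were double-stained with Annexin V-FITC/PI and read by flow cytometry. Apoptotic rate was the percentage of FITC-positive cells, counting early plus late apoptotic.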

[2] = tested on: HeLa; assay: Induction of apoptosis in human HeLa cells assessed as late apoptotic cells at 0.060 uM after 24 hrs by Annexin V-FITC/propidium iodide staining based flow cytometric analysis (reference value: 4.98%); format: functional; outline: as §1
[3] = tested on: HepG2; assay: Induction of apoptosis in human HepG2 cells assessed as early apoptotic cells at 0.060 uM after 24 hrs by Annexin V-FITC/propidium iodide staining based flow cytometric analysis (reference value: 2.31%); format: functional; outline: as §1
[4] = tested on: Mus musculus; assay: Hepatotoxicity in nude mouse xenografted with human HeLa cells assessed as morphological changes in liver cells at 10 to 20 mg/kg, ip after 14 days by hematoxylin and eosin staining based microscopic analysis; format: toxicity, organism-based; conditions: in vivo, 336 h
Outline: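 HeLa xenograft nude mice with tumours near 100 mm³, randomised to four groups of 28 mice in total. Dosing was intraperitoneal: vehicle, CA-4 10 mg/kg, or test compound at 10 or 20 mg/kg, continued for 14 days. Heart, liver, kidney and spleen were then H&E-stained and examined for inflammatory infiltration, edema, necrosis and cell morphology.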

[5] = tested on: Mus musculus; assay: Cardiotoxicity in nude mouse xenografted with human HeLa cells assessed as morphological changes in heart cells at 10 to 20 mg/kg, ip after 14 days by hematoxylin and eosin staining based microscopic analysis; format: toxicity, organism-based; conditions: in vivo, 336 h
Outline: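 Excised tumours and heart, liver, kidney and spleen were H&E-stained and examined microscopically. Tumour scoring covered cell arrangement and necrosis. Organ scoring covered inflammatory infiltration, edema, necrosis and cell morphology.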

[6] = tested on: HeLa; assay: Cell cycle arrest in human HeLa cells assessed as accumulation at G2/M phase at 0.10 uM after 24 hrs by propidium iodide staining based flow cytometric analysis (reference value: 17.72%); format: functional
Outline: (§2)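 HepG2 and HeLa cells were exposed to 0, 0.020, 0.040, 0.060, 0.080 or 0.10 µM for 6, 12 or 24 h. DNA content was stained with propidium iodide and analysed by flow cytometry to give the percentage of cells in G0/G1, S and G2/M phases; sub-G1 cells were also recorded.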

[7] = tested on: HeLa; assay: Cell cycle arrest in human HeLa cells assessed as accumulation at G0/G1 phase at 0.020 uM after 24 hrs by propidium iodide staining based flow cytometric analysis (reference value: 66.26%); format: functional; outline: as §2
[8] = tested on: HeLa; assay: Induction of apoptosis in human HeLa cells assessed as late apoptotic cells at 0.040 uM after 24 hrs by Annexin V-FITC/propidium iodide staining based flow cytometric analysis (reference value: 4.98%); format: functional; outline: as §1
[9] = tested on: HeLa; assay: Cell cycle arrest in human HeLa cells assessed as accumulation at G2/M phase at 0.080 uM after 12 hrs by propidium iodide staining based flow cytometric analysis relative to control; format: functional; outline: as §2
[10] = tested on: HepG2; assay: Induction of apoptosis in human HepG2 cells assessed as necrotic cells at 0.080 uM after 24 hrs by Annexin V-FITC/propidium iodide staining based flow cytometric analysis (reference value: 0.270%); format: functional; outline: as §1
[11] = Inhibition of porcine brain tubulin polymerization measured over 30 mins; design: species or system Sus scrofa
[12] = tested on: HeLa; assay: Induction of apoptosis in human HeLa cells assessed as necrotic cells at 0.060 uM after 24 hrs by Annexin V-FITC/propidium iodide staining based flow cytometric analysis (reference value: 0.242%); format: functional; outline: as §1
[13] = tested on: HeLa; assay: Antitumor activity against human HeLa cells xenografted in nude mouse assessed as tumor volume at 10 mg/kg, ip after 14 days (reference value: 2292.17 mm3); format: functional
[14] = tested on: HepG2; assay: Cell cycle arrest in human HepG2 cells assessed as accumulation at G2/M phase at 0.020 to 0.10 uM after 6 to 24 hrs by propidium iodide staining based flow cytometric analysis relative to control; format: functional; outline: as §2
[15] = Selectivity index, ratio of CC50 for HEK293T cells to GI50 for human HeLa cells; format: toxicity; conditions: HEK293T cells and HeLa cells, read-out: Selectivity Index
Outline: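 Ratio CC50/GI50: CC50 is the concentration reducing non-tumour 293T cell proliferation by 50%; GI50 is the concentration reducing cancer cell proliferation by 50%.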

[16] = tested on: HepG2; assay: Induction of apoptosis in human HepG2 cells assessed as necrotic cells at 0.020 uM after 24 hrs by Annexin V-FITC/propidium iodide staining based flow cytometric analysis (reference value: 0.270%); format: functional; outline: as §1
[17] = tested on: Mus musculus; assay: Toxicity in nude mouse xenografted with human HeLa cells assessed as change in mouse kidney weight at 10 to 20 mg/kg, ip after 14 days; format: organism-based; conditions: in vivo, 336 h
[18] = tested on: HeLa; assay: Induction of apoptosis in human HeLa cells assessed as viable cells at 0.080 uM after 24 hrs by Annexin V-FITC/propidium iodide staining based flow cytometric analysis (reference value: 88.6%); format: functional; conditions: read-out: Activity; outline: as §1
[19] = target: Tubulin (Homo sapiens) (UniProt P68371+Q9H4B7+P0DPH7+P68366+Q13509+Q71U36+P04350+Q3ZCM7+P07437+P68363+Q9BQE3+Q6PEY2+Q13885+Q9BVA1+Q9BUF5); assay: Inhibition of tubulin polymerization in human HepG2 cells assessed as abnormal microtubule network formation at 0.04 to 0.1 uM after 12 hrs by DAPI staining based immunofluorescence confocal laser scanning microscopic analysis; format: cell-based
[20] = tested on: HepG2; assay: Cell cycle arrest in human HepG2 cells assessed as accumulation at G2/M phase at 0.10 uM after 24 hrs by propidium iodide staining based flow cytometric analysis (reference value: 20.17%); format: functional; outline: as §2
[21] = tested on: HeLa; assay: Induction of apoptosis in human HeLa cells assessed as early apoptotic cells at 0.080 uM after 24 hrs by Annexin V-FITC/propidium iodide staining based flow cytometric analysis (reference value: 6.17%); format: functional; outline: as §1
[22] = tested on: HeLa; assay: Cell cycle arrest in human HeLa cells assessed as accumulation at S phase at 0.10 uM after 24 hrs by propidium iodide staining based flow cytometric analysis (reference value: 17.46%); format: functional; outline: as §2
[23] = tested on: HeLa; assay: Cell cycle arrest in human HeLa cells assessed as accumulation at G2/M phase at 0.060 uM after 24 hrs by propidium iodide staining based flow cytometric analysis (reference value: 17.72%); format: functional; outline: as §2
[24] = tested on: HepG2; assay: Cell cycle arrest in human HepG2 cells assessed as accumulation at G2/M phase at 0.020 uM after 24 hrs by propidium iodide staining based flow cytometric analysis (reference value: 20.17%); format: functional; outline: as §2
[25] = Cytotoxicity against HEK293T cells assessed as reduction in cell viability after 48 hrs by MTT assay; format: cell-based, HEK-293T; conditions: human
[26] = tested on: HepG2; assay: Induction of apoptosis in human HepG2 cells assessed as early apoptotic cells at 0.10 uM after 24 hrs by Annexin V-FITC/propidium iodide staining based flow cytometric analysis (reference value: 2.31%); format: functional; outline: as §1
[27] = tested on: HepG2; assay: Cell cycle arrest in human HepG2 cells assessed as accumulation at S phase at 0.020 uM after 24 hrs by propidium iodide staining based flow cytometric analysis (reference value: 20.40%); format: functional; outline: as §2

COc1cccc(C2=NN(C(=O)c3ccc(C)nc3)C(c3cn(C)c4ccc(OC)cc34)C2)c1 (configuration not stated)
Activity [1]: 0.76% | Activity [2]: 6.49% | Activity [3]: 7.94% | Activity [4]: Non-Toxic | Activity [5]: Non-Toxic | Activity [6]: 61.12% | Activity [7]: 66.95% | Activity [8]: 3.95% | Activity [9]: 66.08% | Activity [10]: 2.95% | IC50 [11]: 1600 nM | Activity [12]: 0.484% | Activity [13]: 1213.02 mm3 | Activity [14]: >60% | selectivity ratio [15]: 3 to 10 | Activity [16]: 0.771% | Activity [17]: Non-Toxic | viability at 0.08 µM [18]: 61.8% | inhibition [19]: Active | Activity [20]: 51.22% | Activity [21]: 30.2% | Activity [22]: 17.88% | Activity [23]: 65.43% | Activity [24]: 24.3% | CC50 at 48 h [25]: > 300000 nM | Activity [26]: 18.5% | Activity [27]: 19.81%
